Assay results published in ChEMBL document CHEMBL1154557, “Induction of choline acetyltransferase activity in cholinergic neurons by stolonidiol: structure-activity relationship” (J Nat Prod, 2000).
Blank lines part the entries; values can stand above or below the compound they belong to. Active and inactive are the calls of the source. No cut-off for these calls is given here.

Key:
[1] = molecular target: T1, Choline O-acetyltransferase (Rattus norvegicus) (UniProt P32738); test: Induction of ChAT activity in rat forebrain cells at 1 ug/mL relative to control; type: cell-based
T1 sequence (whole entry): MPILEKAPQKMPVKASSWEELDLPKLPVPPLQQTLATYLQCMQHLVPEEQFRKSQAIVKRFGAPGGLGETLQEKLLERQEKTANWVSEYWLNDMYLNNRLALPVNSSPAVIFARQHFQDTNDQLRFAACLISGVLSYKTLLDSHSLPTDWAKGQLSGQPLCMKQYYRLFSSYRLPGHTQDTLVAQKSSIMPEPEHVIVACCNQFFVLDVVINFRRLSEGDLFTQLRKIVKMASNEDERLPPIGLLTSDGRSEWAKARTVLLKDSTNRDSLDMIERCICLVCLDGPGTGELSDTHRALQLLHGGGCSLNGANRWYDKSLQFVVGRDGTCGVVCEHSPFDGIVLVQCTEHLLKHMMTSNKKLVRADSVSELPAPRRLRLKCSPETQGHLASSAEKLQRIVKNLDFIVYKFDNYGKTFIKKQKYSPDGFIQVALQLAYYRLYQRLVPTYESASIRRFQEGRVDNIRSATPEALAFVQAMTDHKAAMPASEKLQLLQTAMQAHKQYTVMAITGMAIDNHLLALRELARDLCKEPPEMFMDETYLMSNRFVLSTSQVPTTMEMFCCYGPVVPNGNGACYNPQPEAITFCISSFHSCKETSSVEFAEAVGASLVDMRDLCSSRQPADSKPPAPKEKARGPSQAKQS
Procedure, shortened: (§1)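 Basal forebrain from E17–19 rat embryos, papain-dissociated, plated at 1 × 10^6 cells/well in DMEM/F12 with 5% FBS and 5% horse serum. After 7 days of preculture, cells were exposed for 3 days. Lysate (1% Triton X-100, pH 6.8 Tris) was incubated with 25 µM [14C]acetyl-CoA and 8 mM choline with eserine for 1 h at 37 °C. Extracted [14C]ACh was counted. Results are % of control, n = 3.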

[2] = molecular target: T1, Choline O-acetyltransferase (Rattus norvegicus); test: Induction of ChAT activity in rat forebrain cells at 0.1 ug/mL relative to control; type: cell-based; procedure, shortened: as §1
[3] = Cytotoxicity against rat basal forebrain cells at 10 ug/mL
[4] = molecular target: T1, Choline O-acetyltransferase (Rattus norvegicus); test: Induction of ChAT activity in rat forebrain cultured cells at 0.01 ug/mL after 3 days relative to control; type: cell-based; procedure, shortened: as §1
[5] = molecular target: T1, Choline O-acetyltransferase (Rattus norvegicus); test: Induction of ChAT activity in rat forebrain cultured cells at 0.1 ug/mL after 3 days relative to control; type: cell-based; procedure, shortened: as §1
[6] = molecular target: T2, Choline O-acetyltransferase (Mus musculus) (UniProt Q03059); test: Induction of ChAT activity in mouse SN49 cultured cells at 10 ug/mL after 3 days relative to control; type: cell-based
T2 sequence (whole entry): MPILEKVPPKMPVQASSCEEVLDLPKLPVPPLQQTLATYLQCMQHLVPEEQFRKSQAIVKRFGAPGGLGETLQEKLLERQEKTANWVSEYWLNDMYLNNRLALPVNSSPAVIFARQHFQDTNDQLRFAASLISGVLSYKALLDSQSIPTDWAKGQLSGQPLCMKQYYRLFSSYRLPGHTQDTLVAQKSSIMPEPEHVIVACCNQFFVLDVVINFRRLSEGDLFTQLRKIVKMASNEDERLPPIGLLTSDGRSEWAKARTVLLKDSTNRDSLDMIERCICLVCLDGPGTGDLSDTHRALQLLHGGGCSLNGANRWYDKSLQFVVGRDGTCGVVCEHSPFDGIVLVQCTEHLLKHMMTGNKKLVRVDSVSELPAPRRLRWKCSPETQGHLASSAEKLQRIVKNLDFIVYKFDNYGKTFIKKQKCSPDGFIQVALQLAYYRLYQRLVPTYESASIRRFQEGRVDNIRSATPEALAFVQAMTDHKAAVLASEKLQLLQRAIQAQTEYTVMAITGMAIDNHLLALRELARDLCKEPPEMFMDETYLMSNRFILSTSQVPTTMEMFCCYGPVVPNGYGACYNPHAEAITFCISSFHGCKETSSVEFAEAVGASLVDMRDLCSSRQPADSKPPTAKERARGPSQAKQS
Procedure, shortened: (§2)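 Mouse septal SN49 hybrid cells were grown in DMEM with 10% FBS and plated at 2 × 10^5 cells/well. After 24 h at 37 °C, compound was added for a further 48 h. ChAT was measured in Triton lysates as [14C]acetylcholine formed from 25 µM [14C]acetyl-CoA and 8 mM choline chloride (0.1 mM eserine, 37 °C, 1 h) by scintillation counting. Results are % of control, n = 3, with Dunnett test.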

[7] = molecular target: T2, Choline O-acetyltransferase (Mus musculus); test: Induction of ChAT activity in mouse SN49 cultured cells at 0.01 ug/mL after 3 days relative to control; type: cell-based; procedure, shortened: as §2
[8] = molecular target: T1, Choline O-acetyltransferase (Rattus norvegicus); test: Induction of ChAT activity in rat forebrain cultured cells at 1 ug/mL after 3 days relative to control; type: cell-based; procedure, shortened: as §1
[9] = molecular target: T2, Choline O-acetyltransferase (Mus musculus); test: Induction of ChAT activity in mouse SN49 cultured cells at 1 ug/mL after 3 days relative to control; type: cell-based; procedure, shortened: as §2
[10] = Cytotoxicity against rat forebrain cells at 10 ug/mL; type: cell-based
[11] = molecular target: T1, Choline O-acetyltransferase (Rattus norvegicus); test: Induction of ChAT activity in rat forebrain cultured cells at 10 ug/mL after 3 days relative to control; type: cell-based; procedure, shortened: as §1
[12] = molecular target: T2, Choline O-acetyltransferase (Mus musculus); test: Induction of ChAT activity in mouse SN49 cultured cells at 0.1 ug/mL after 3 days relative to control; type: cell-based; procedure, shortened: as §2
Rattus norvegicus [13] = species: Rattus norvegicus; test: Induction of ChAT mRNA expression in rat forebrain cells at 0.1 ug/mL after 6 hrs by RT-PCR method; type: functional, cell-based
Procedure, shortened: (§3)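 Cultured rat embryo basal forebrain cells were exposed for 6 h. ChAT mRNA was assessed by RT-PCR, and ethidium bromide-stained products were quantified by optical scanning as relative intensities.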

Rattus norvegicus [14] = species: Rattus norvegicus; test: Induction of ChAT mRNA expression in rat forebrain cells at 1 ug/mL after 6 hrs by RT-PCR method; type: functional, cell-based; procedure, shortened: as §3

SMILES: C=C1CC[C@@H]2O[C@]2(COC(=O)CCCCCCCCCCCCC)C[C@H]2O[C@@]23[C@H](C(C)(C)O)CC[C@@]3(C)CC1
Activity [1]: 174%
Activity [2]: 97.6%

SMILES: C=C1CC[C@@H]2O[C@]2(COC(C)=O)C[C@H]2O[C@@]23[C@H](C(C)(C)O)CC[C@@]3(C)[C@H](OC(C)=O)C1
Activity [1]: 161%
Activity [2]: 11.5%

SMILES: COC1(OC)CC[C@@H]2O[C@]2(CO)C[C@H]2O[C@@]23[C@H](C(C)(C)O)CC[C@@]3(C)CC1
Activity [1]: 104%
Activity [2]: 109%

SMILES: C=C1CC/C=C(/CO)C/C=C2\[C@H](C(C)(C)O)CC[C@@]2(C)CC1
Activity [1]: 122%
Activity [2]: 109%

SMILES: C=C1CC[C@@H]2O[C@]2(COC(=O)CCCCCCCCCCC)C[C@H]2O[C@@]23[C@H](C(C)(C)O)CC[C@@]3(C)CC1
Activity [1]: 143%
Activity [2]: 108%

Second part, led by results:

Activity [4]: 130%
Activity [1]: 231%
Activity [5]: 178%
Activity [6]: 92.7%
Activity [7]: 146%
Activity [8]: 139%
Activity [9]: 145%
Activity [2]: 127%
Activity [11]: 38.2%
Activity [12]: 142%
SMILES: C=C1CC[C@@H]2O[C@]2(CO)C[C@H]2O[C@@]23[C@H](C(C)(C)O)CC[C@@]3(C)CC1 [STOLONIDIOL]
Activity [3]: Toxic
Activity [10]: Toxic
Activity (Rattus norvegicus [13]): Active
Activity (Rattus norvegicus [14]): Active

Activity [1]: 173%
Activity [2]: 116%
SMILES: C=C1CC[C@@H]2O[C@]2(COC(=O)c2ccccc2)C[C@H]2O[C@@]23[C@H](C(C)(C)O)CC[C@@]3(C)CC1

Activity [1]: 210%
Activity [2]: 89.2%
SMILES: C=C1CC[C@@H]2O[C@]2(COC(C)=O)C[C@H]2O[C@@]23[C@H](C(C)(C)O)CC[C@@]3(C)CC1

Activity [1]: 92.3%
Activity [2]: 89.2%
SMILES: C=C1CC[C@@H](OC)[C@@](O)(CO)C[C@H]2O[C@@]23[C@H](C(C)(C)O)CC[C@@]3(C)CC1

Activity [1]: 164%
Activity [2]: 139%
SMILES: C=C1CC[C@@H]2O[C@]2(COC(=O)CCCCC)C[C@H]2O[C@@]23[C@H](C(C)(C)O)CC[C@@]3(C)CC1

Activity [1]: 179%
Activity [2]: 118%
SMILES: C=C1CC[C@@H]2O[C@]2(COC(=O)CCC)C[C@H]2O[C@@]23[C@H](C(C)(C)O)CC[C@@]3(C)CC1

Activity [1]: 95.3%
Activity [2]: 96.7%
SMILES: C=C1CC[C@@H](Cl)[C@@](O)(COC(=O)c2ccc(Br)cc2)C[C@H]2O[C@@]23[C@H](C(C)(C)O)CC[C@@]3(C)CC1
